# Laboratory results published in PubChem BioAssay.
# Values without a mark were called inactive. Records with an inconclusive call do not appear. Activity calls are given as the source filed them.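 How the source made its calls, unless noted: active means cell viability at or below a set limit in both duplicate runs, the limit being the all-compound median minus 4 SD (cut at about 23% in these data, passing the limit was not always enough); inconclusive means no clear call, values can overlap the other calls; inactive means the rest.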
# Experiments:
# [1] = S. cerevisiae growth inhibition in permissive medium (OD615), pilot counter-assay for S. cerevisiae lifespan shortening project, permissive growth control (AID 705;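 active means growth inhibition above 25% in both replicates, a cutoff set 3 SD above the mean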); conditions: OD615, 24 h, at 10 µM, hits give high values
# Procedure, shortened: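 Timing: 24 h exposure, 30 °C / Material: Saccharomyces cerevisiae strain carrying genetically modified DeaD replicative-lifespan system / Signal: OD at 615 nm / Compound: 10 µM single dose, 0.25% DMSO / Medium: SC raffinose/galactose permissive medium / Evaluation: reduction in yeast growth (OD615)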
# [2] = S. cerevisiae growth inhibition in restrictive medium, OD615, pilot screen, restrictive growth control, yeast lifespan reduction project (AID 706;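 active means growth inhibition above a set limit, 3 SD over mean compound inhibition, in both replicates, cut at about 43% in these data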;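 further: modified DeaD lifespan yeast strain shifted to restrictive glucose medium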); conditions: OD615, 48 h, at 10 µM, hits give high values
# Procedure, shortened: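 System: Engineered S. cerevisiae DeaD strain | Detection: OD615 | Buffer or medium: CSMM-D glucose medium | Doses: 10 µM compound, 0.25% DMSO | Timing: 4 h pre-growth plus 48 h compound exposure, 30 °C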
# [3] = doxorubicin toxicity protection in MRP-1 cells – H69AR cells, CellTiter-Glo, duplicate, MRP-1 activator project, pilot screen (AID 807;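 active means viability increase at or above a cutoff of the median across tested compounds plus 3 SD, cut at about 8.5% in these data, passing the limit was not always enough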;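 further: compound pretreatment 18-22 h then 72 h combined with doxorubicin; 0% = doxorubicin alone and 100% = vehicle without doxorubicin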); conditions: H69AR viability with doxorubicin, CellTiter-Glo luminescence; at 10 µM; hits give high values
# [4] = viability of HCT116 without oncogenic beta-catenin – human colon tumor cells, pilot screen (AID 823); conditions: HCT116 beta-catenin knockout viability, CellTiter-Glo, 60 h; at 10 µM; hits give low values;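 further: 0% = wells killed by 20 µM Hyamine and 100% = untreated DMSO cell wells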
# [5] = viability of PTEN-null HCT116 cells – cell-based, HCT116 clonal line, CellTiter-Glo, pilot screen (AID 824;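 active means viability at or below 27.92% in each of two runs, the all-compound median minus 4 SD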;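 further: 0% = 20 µM Hyamine control and 100% = vehicle cell control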); conditions: HCT116 PTEN-deleted viability, 60 h, at 10 µM, hits give low values
# [6] = RAM pathway blockade in budding yeast – dse1pr::URA3 reporter, 5-FOA selection, pilot screen (AID 869;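 active means inhibition over a set limit, the all-compound mean plus 3 SD, in both replicate runs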;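 further: 0% = DMSO wells with no growth and 100% = 10 µM 1-NA-PP1 with full growth; RAM network block rescues cells from 5-FOA so hits raise OD615 growth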); conditions: S. cerevisiae dse1pr::URA3 5-FOA growth, OD615, 2 d; at 10 µM; hits give high values; strain carries analog-sensitive mutant Cbk1 kinase
# [7] = RAM signaling pathway blockade in yeast – S. cerevisiae, Pdr1DBD-CYC8 efflux-inhibited sensitized strain, primary screen (AID 1298;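 active means RAM network inhibition above 8.4% in each of two replicates, 3 SD over the compound average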;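 further: 0% = DMSO untreated cells without growth and 100% = 10 µM 1-NA-PP1 full growth; higher means more yeast growth rescued from 5-FOA killing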); conditions: S. cerevisiae cbk1-as DSE1-URA3 strain, 5-FOA growth OD615, 2 d; at 50 µM; hits give high values
Compound,growth inhibition [1] [%],growth inhibition [2] [%],viability increase [3] [%],viability [4],viability [5],inhibition [6] [%],RAM network inhibition [7] [%]
COCC(C)N=Cc1c(O)[nH]c2ccccc12 (configuration not stated),0.585,1.21,-2.38,92.1%,97.5%,0.82,-1.18
Cc1ccc(C2CC(c3ccc(Cl)cc3)n3nc(N)nc3N2)cc1 (configuration not stated),1.88,7.93,-0.27,93.9%,93.5%,1.9,8.2
C=CCn1c(SCC(=O)N2CCOCC2)nc(O)c(Cc2ccccc2)c1=O,-12.9,-8.77,1.77,99.4%,98.5%,1.49,1.73
COc1ccc(C2NC(=O)NC(O)(C(F)(F)F)C2C(=O)c2ccc(C)cc2)cc1 (configuration not stated),6.2,-7.89,-2.35,100%,95.1%,0.56,-1.03
COC(=O)c1nc2n(n1)C(c1cccc(Cl)c1)C1=C(CC(C)(C)CC1=O)N2 (configuration not stated),2.12,-2.75,-2.72,98.7%,99.8%,0.75,-0.77
O=C(NC1CCCc2ccccc21)C1CCN(c2c(N3CCCC3)c(=O)c2=O)CC1 (configuration not stated),-5.2,-2.66,-3.06,92.4%,90%,1.51,-0.37
O=C1c2oc3ccccc3c(=O)c2C(c2cccc(O)c2)N1c1ccccn1 (configuration not stated),-7.62,-6.25,-0.37,82.2%,79.6%,1.85,-0.1
c1ccc2c(c1)OCC(c1csc3ncnc(N4CCOCC4)c13)O2 (configuration not stated),-14.1,-9.32,-3.2,94.4%,75.7%,1.26,8.63
O=C1CCCc2sccc2N1,-6.83,-3.71,-1.57,106%,96.9%,0.26,2.15
COCCN(CCOC)C(=O)c1cc2sc3ccccc3c2s1,-6.12,-4.95,0.72,92.4%,90.4%,0.11,0.31
COC(=O)CSC1=C(C#N)C(c2ccc(C(C)C)cc2)CC(=O)N1 (configuration not stated),-0.135,-3.29,0.86,89.8%,89.3%,3.04,4.09
CCOc1ccc(OCC)c(Nc2cc(C)nc3ncnn23)c1,-1.1,7.09,-3.71,90%,87.7%,0.1,-0.06
C=CCOC(=O)C1=C(C)NC(=O)NC1/C=C/c1ccccc1 (configuration not stated),-5.98,-13.1,-0.12,92.5%,95%,2.77,8.11
COc1ccc(N(CC(=O)Nc2ccc3c(c2)OCO3)S(C)(=O)=O)c(OC)c1,-12.6,-4.5,-2.19,97.9%,96.5%,1.41,4.05
Cc1onc(-c2ccccc2)c1C(=O)Nc1ccccc1C#N,-5.39,-4.02,-2.87,97.3%,91.8%,1.89,2.87
O=C(NC1CCCCC1)c1ccc(Br)o1,-5.84,-1.68,-1.9,102%,102%,0.915,3.82
CCOC(=O)C1CCCN(c2c(Nc3cccc(C)c3)c(=O)c2=O)C1 (configuration not stated),-6.7,2.08,-2.71,104%,93.2%,-0.555,2.72
O=C(COc1ccccc1)Nc1nnc(-c2ccc(Cl)s2)o1,-2.75,8.75,-1.36,109%,100%,2.67,1.52

Compound,growth inhibition [1] [%],growth inhibition [2] [%],viability increase [3] [%],viability [4],viability [5],inhibition [6] [%],RAM network inhibition [7] [%]
O=C(c1ccc2snnc2c1)N1CCCC1,-11.3,-4.86,-0.66,99.7%,94.2%,1.14,4.99
C=CCSc1nnc(-c2cc(Br)ccc2N)c(=O)[nH]1,-14.6,-18,0.99,102%,96.5%,0.7,2.42
COc1cc2c(cc1OC)C(C(=O)N1CCCC1)C(c1ccccc1F)N(C)C2=O (configuration not stated),-23.3,-16.3,-1.68,91.3%,97%,0.27,3.55
COC(=O)c1ccc2[nH]c(C)cc(=O)c2c1,-15.1,-24.1,-0.51,99.8%,90.9%,1.61,4.64
COc1cc(/C=N/n2cnnc2)ccc1OC(=O)c1ccncc1,-13.9,-15.2,-2.23,92.9%,99.1%,1.43,1.08
O=C(NCc1ccccc1)c1ccc(/C=N/O)nc1,-17.6,-5.67,-0.06,98.2%,106%,2.25,6.66
CCOC(=O)c1c(C)oc2cc(Br)c(OC(=O)N3CCOCC3)cc12,-10.9,-3.17,-0.62,88%,88.8%,0.13,1.4
COc1ccc(C2C(C(=O)N3CCCC3)c3cc(OC)c(OC)cc3C(=O)N2C)cc1OC (configuration not stated),-6.69,-25.4,-1.65,105%,100%,1.54,2.23
CC(=O)Nc1sc(N)nc1-c1ccccc1,-7.75,16.2,0.94,88.7%,99.5%,0.055,3.89
CSc1nc2ccc(NS(=O)(=O)c3ccc4c(c3)OCCO4)cc2s1,0.175,0.53,0.31,90.8%,88.4%,0.865,5.46
O=c1cc(N2CCOCC2)[nH]c(=O)n1Cc1ccc(F)cc1,5.3,-2.77,0.52,95.3%,99.1%,1.04,-0.98
Cc1cccn2c(=O)c3cc(C#N)c(=NC(=O)c4ccccc4)n(Cc4ccco4)c3nc12,-4.6,-12.7,-1.26,72.7%,62.2%,1.75,4.04
Cc1cc(C)n(-c2nc(NC(C)(C)C)nc(NC(C)(C)C)n2)n1,-11.5,11.4,-2.08,8.58% (active),11.2% (active),2.85,5.62
Cc1noc(NS(=O)(=O)c2ccc(NC(=O)c3cnc4scc(C)n4c3=O)cc2)c1C,-2.39,-5.18,1.99,101%,101%,2.61,6.1
COc1cc(OC)c(C2N(c3ccc(Cl)cc3)C(=O)C3CCCN32)cc1OC (configuration not stated),-2.8,-2.08,-2.63,105%,96.7%,2.59,3.82
CCOc1ccccc1NC(=O)CN1C(=O)COc2ccc(Cl)cc21,-16.8,-11.8,-1.27,91.7%,84.2%,4.02,5.69
Cc1cc2cc(CCNC(=O)c3c(-c4ccccc4Cl)noc3C)c(=O)[nH]c2cc1C,-14.1,-2.13,-3.71,94.9%,94.7%,1.85,3.43
CSc1nc2sc3c(c2c(=O)n1C)CCCC3,7.93,8.89,-0.98,99.9%,94.7%,0.695,3.94
